# In article PMC2225856 (The Journal of General Physiology, 1970):
# Read-outs that look alike come from different tables or passages of the source. Bridge positions count the residues as written; N and C are the ends. Ends that are not written are not given here.
# How the values were obtained:
# [1] = system: toad urinary bladder; assay: Noncompetitive antagonism of the hydroosmotic response; format: cell-based, Bufo marinus
# Summary of the method: (§1)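 Bufo marinus, 150-250 g, both sexes, kept on moist peat moss and pithed. Bentley sac hemibladders filled with dilute Ringer were preincubated 2 h in stirred full-strength Ringer, then moved to the challenge bath. Water loss was read as sac weight loss at 30 min intervals; sacs were emptied, refilled with fresh dilute Ringer and placed in a fresh bath after each weighing.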
# [2] = system: toad urinary bladder; assay: Hydroosmotic response of the toad urinary bladder; format: cell-based, Bufo marinus; settings: serosal bath, concentrations as high as 2.86 X 10^-6 M
# Summary of the method: as §1
# [3] = system: toad urinary bladder; settings: note added in proof; ref Chiu, P.J.S. and W.H. Sawyer. 1970; cited from earlier work
# [4] = system: toad urinary bladder; settings: cited from earlier work; for pD2 of reference agonist: Table II, ± SEM
# [5] = calculated on the basis of earlier data, ref Eggena et al. (18)
compound,measurement,setting,value
"CCCCC[C@H](O)/C=C/[C@H]1[C@H](O)CC(=O)[C@@H]1CCCCCCC(=O)O [PGE1, prostaglandin E1]",Effect on response to oxytocin-theophylline combination,"[1]; 2.9 X 10^-7 M PGE1, 1 X 10^-9 M oxytocin + 4 X 10^-3 M theophylline, eight experiments",reduced by PGE1 to almost basal levels
same,Effect on response to cyclic AMP-theophylline combination,"[1]; 2.9 X 10^-7 M PGE1, 2.5 X 10^-3 M cyclic AMP + 4 X 10^-3 M theophylline, eight experiments",only minimally
same,Maximal response to dibutyryl cyclic AMP in the presence of PGE1,"[1]; 2.9 X 10^-7 M PGE1, fraction of maximal response (0.80 without PGE1), ± SEM",0.72
same,Maximal response to theophylline in the presence of PGE1,"[1]; fraction of maximal response (0.78 without PGE1), ± SEM",0.10
same,"Diminution in the maximal response to oxytocin in the presence of PGE1, average","[1]; fraction of maximal response, ± 0.10, considerable variation",0.77
same,Hydroosmotic activity per se (bladder permeability to water),[2],did not increase the bladder permeability to water
"[4-leucine]-oxytocin (CYILNCPLG; ends and bridges not checked; cysteine pairing not given here; UniProt P01178 20-28, looked up, variant Q4L)",Inhibition of the hydroosmotic action of [8-arginine]-vasopressin and [8-arginine]-vasotocin,[3],competitively in- hibits
[5-ornithine]-oxytocin,pD2 of reference agonist,[4]; ref Havran et al. (22),4.92
"[8-arginine]-vasopressin (CYFQNCPRG-NH2; disulfide 1-6; UniProt P01185 20-28, looked up)",pD2 of reference agonist,[4]; [5],9.40
oxytocin,pD2 of reference agonist,[4]; [5],8.63
same,Maximal hydroosmotic response,[4],100%
